Key:
Format in all cases: functional, Mus musculus
B16 [1] = test: Antitumor activity against B16 melanoma from B6 D2 F1 female mice(T/C) as median survival time of treated mice (T) over that of control mice (C) at a dose of 0.03 mg/kg/day (repeated ip injections, day 1-9); conditions: route intraperitoneal
Method in brief: (§1)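 B16 melanoma homogenate (1 g tumor in 9 mL 0.9% saline), 0.5 mL implanted ip on day 0 in B6D2F1 female mice (C57BL/6 ♀ × DBA/2 ♂). Treatment ip once daily from day 1 to day 9. Toxicity scored as survivors on day 5. Median survival recorded and T/C computed as treated/control median survival, ≥125% significant.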

B16 [2] = test: Antitumor activity against B16 melanoma from B6 D2 F1 female mice(T/C) as median survival time of treated mice (T) over that of control mice (C) at a dose of 0.06 mg/kg/day (repeated ip injections, day 1-9); conditions: route intraperitoneal; method in brief: as §1
B16 [3] = test: Antitumor activity against B16 melanoma from B6 D2 F1 female mice(T/C) was evaluated from the median survival time of treated mice (T) over that of control mice (C) at a dose of 0.25 mg/kg/day
Method in brief: (§2)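 B6D2F1 female mice (C57BL/6 ♀ × DBA/2 ♂) implanted ip on day 0 with 0.5 mL of B16 tumor suspension (1 g homogenized in 9 mL 0.9% saline). Dosing ip on days 1, 5 and 9. Day-5 survivors give toxicity. Median survival of treated vs control mice gives T/C%, with ≥125% significant.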

B16 [4] = test: Antitumor activity against B16 melanoma from B6 D2 F1 female mice evaluated as the number of survivors on day 5 at a dose of 0.06 mg/kg/day; method in brief: as §2
B16 [5] = test: Antitumor activity against B16 melanoma from B6 D2 F1 female mice evaluated as average weight change of animals between day 1 and day 5 after tumor implementation at a dose of 0.03 mg/kg/day
Method in brief: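 B16 melanoma in B6D2F1 female mice: 0.5 mL of tumor homogenate (1 g in 9 mL 0.9% saline) was given ip on day 0. Ip dosing was on days 1, 5 and 9. The readout was the average body weight change between day 1 and day 5 after tumor implantation.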

B16 [6] = test: Antitumor activity against B16 melanoma from B6 D2 F1 female mice evaluated as the number of survivors on day 5 at a dose of 0.03 mg/kg/day; method in brief: as §2
B16 [7] = test: Antitumor activity against B16 melanoma from B6 D2 F1 female mice as Median survival time of treated mice at a dose of 0.50 mg/kg/day (repeated ip injections, day 1-9); conditions: route intraperitoneal; method in brief: as §1
B16 [8] = test: Antitumor activity against B16 melanoma from B6 D2 F1 female mice evaluated as Median survival time of treated mice at a dose of 0.03 mg/kg/day; method in brief: as §2
B16 [9] = test: Antitumor activity against B16 melanoma from B6 D2 F1 female mice evaluated as Median survival time of treated mice at a dose of 0.06 mg/kg/day; method in brief: as §2
B16 [10] = test: Antitumor activity against B16 melanoma from B6 D2 F1 female mice evaluated as Median survival time of treated mice at a dose of 0.06 mg/kg/day (repeated ip injections, day 1-9); conditions: route intraperitoneal; method in brief: as §1
L1210 [11] = test: Antitumor activity against L1210 Lymphoid Leukemia from CDF1 female mice as Median survival time of treated mice at a dose of 0.50 mg/kg/day
Method in brief: (§3)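 L1210 leukemia, 10⁵ cells ip on day 0 into CDF1 female mice (BALB/c ♀ × DBA/2 ♂). Drug in 2% methanol given ip on days 1, 5 and 9, 10 mice per group. Survivors and body weight recorded on days 1 and 5, with toxicity as survivors on day 5. Deaths followed for 30 days. T/C = treated/control median survival time, significant at ≥125%.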

L1210 [12] = test: Antitumor activity against L1210 Lymphoid Leukemia from CDF1 female mice as average weight change of animals between day 1 and day 5 after tumor implementation at a dose of 0.25 mg/kg/day
Method in brief: (§4)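 CDF1 female mice (BALB/c × DBA/2) received 10⁵ L1210 cells ip on day 0. Drug was dissolved in 2% methanol and given ip on days 1, 5 and 9, to 10 mice per group. Weights were taken on days 1 and 5, and the mean change was reported.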

L1210 [13] = test: Antitumor activity against L1210 Lymphoid Leukemia from CDF1 female mice (T/C) as median survival time of treated mice (T) over that of control mice (C) at a dose of 0.50 mg/kg/day; method in brief: as §3
L1210 [14] = test: Antitumor activity against L1210 Lymphoid Leukemia from CDF1 female mice as average weight change of animals between day 1 and day 5 after tumor implementation at a dose of 1.0 mg/kg/day; method in brief: as §4
L1210 [15] = test: Antitumor activity against L1210 Lymphoid Leukemia from CDF1 female mice (T/C) as median survival time of treated mice (T) over that of control mice (C) at a dose of 1.0 mg/kg/day; method in brief: as §3
P388 [16] = test: Average weight change of animals between day 1 and day 5 after tumor implementation at a dose of 0.50 mg/kg/day
Method in brief: (§5)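 P388 leukemia: CDF1 female mice were inoculated ip with 10⁶ cells on day 0. Treatment in 2% methanol was given ip on days 1, 5 and 9, with 10 mice per group and a larger control group. Body weight was recorded on days 1 and 5 post-implant, and the average change was reported.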

P388 [17] = test: Average weight change of animals between day 1 and day 5 after tumor implementation at a dose of 0.75 mg/kg/day; method in brief: as §5
P388 [18] = test: Average weight change of animals between day 1 and day 5 after tumor implementation at a dose of 1 mg/kg/day; method in brief: as §5
P388 [19] = test: Antitumor activity against P388 Leukemia from CDF1 female mice evaluated as number of survivors on day 5 at a dose of 1 mg/kg/day
Method in brief: (§6)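 CDF1 female mice (BALB/c × DBA/2) inoculated ip with 10⁶ P388 cells on day 0. Drug given ip in 2% methanol on days 1, 5 and 9. Ten mice per dose group, with a larger control group. Body weight and survival were recorded on days 1 and 5, with toxicity taken as survivors on day 5. Mortality was followed for 30 days to give median survival time.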

P388 [20] = test: Antitumor activity against P388 Leukemia from CDF1 female mice evaluated as Median survival time of treated mice at a dose of 0.03 mg/kg/day
Method in brief: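 CDF1 female mice (BALB/c ♀ × DBA/2 ♂) given 10⁶ P388 cells ip on day 0. Drug in 2% methanol given ip on days 1, 5 and 9, 10 mice per group and more controls. Toxicity is survivors on day 5, with weight change between days 1 and 5. Mortality followed 30 days. T/C% is treated over control median survival (NCI method), significant at ≥125%.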

P388 [21] = test: Average weight change of animals between day 1 and day 5 after tumor implementation at a dose of 0.25 mg/kg/day; method in brief: as §5
P388 [22] = test: Antitumor activity against P388 Leukemia from CDF1 female mice evaluated as the number of survivors on day 5 at a dose of 0.50 mg/kg/day; method in brief: as §6
P388 [23] = test: Average weight change of animals between day 1 and day 5 after tumor implementation at a dose of 0.03 mg/kg/day; method in brief: as §5
P388 [24] = test: Average weight change of animals between day 1 and day 5 after tumor implementation at a dose of 0.06 mg/kg/day; method in brief: as §5
B16 [25] = test: Antitumor activity against B16 melanoma from B6 D2 F1 female mice as Median survival time of treated mice at a dose of 0.03 mg/kg/day (repeated ip injections, day 1-9); conditions: route intraperitoneal; method in brief: as §1

COc1ccc(C[C@H]2C(=O)O[C@H](C)[C@H](NC(=O)[C@@H](CC(C)C)N(C)C(=O)C3CCCN3C(=O)[C@@H](C)O)C(=O)NC(C(C)C)[C@H](O)CC(=O)O[C@@H](C(C)C)C(=O)[C@H](C)C(=O)N[C@@H](CC(C)C)C(=O)N3CCC[C@H]3C(=O)N2C)cc1 (stereo not given in full) [NORDIDEMNIN]
T/C (B16 [1]): 139% | T/C (B16 [2]): 146% | T/C (B16 [3]): 142% | Toxicity (B16 [4]): 1 | Body weight change (B16 [5]): 0 g | Toxicity (B16 [6]): 1 | median survival time, days (B16 [7]): 9.9 | median survival time, days (B16 [8]): 19.3 | median survival time, days (B16 [9]): 22 | median survival time, days (B16 [10]): 27.8 | median survival time, days (L1210 [11]): 10.7 | Body weight change (L1210 [12]): 0 g | T/C (L1210 [13]): 117% | Body weight change (L1210 [14]): -0.5 g | T/C (L1210 [15]): 123% | Body weight change (P388 [16]): -1.2 g | Body weight change (P388 [17]): -1.7 g | Body weight change (P388 [18]): -2.3 g | Toxicity (P388 [19]): 1 | median survival time, days (P388 [20]): 12.4 | Body weight change (P388 [21]): -0.7 g | Toxicity (P388 [22]): 1 | Body weight change (P388 [23]): 0 g | Body weight change (P388 [24]): 0.2 g | median survival time, days (B16 [25]): 26.5

Source: ChEMBL document CHEMBL1125226, “Antineoplastic activity of didemnin congeners: nordidemnin and modified chain analogues” (1991)
